According to ChEMBL document CHEMBL1157875, “Thiosemicarbazones, semicarbazones, dithiocarbazates and hydrazide/hydrazones: anti-Mycobacterium tuberculosis activity and cytotoxicity” (Eur J Med Chem, 2010):
In brackets after ≈: the same amount, converted by molar mass.

Key:
[1] = system: Mycobacterium tuberculosis; assay: Antimycobacterial activity against Mycobacterium tuberculosis H37Rv after 7 days by resazurine microtiter assay; type: functional; settings: 168 h
In short: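 M. tuberculosis broth microdilution (REMA). Compounds dissolved as DMSO stocks and diluted in Middlebrook 7H9 broth with OADC enrichment. Culture and compounds combined in 96-well plates, in triplicate, incubated 7 days at 37 °C. Resazurin then added; fluorescence read at 530 nm excitation, 590 nm emission. Isoniazid run on every plate as standard.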

J774 = assay: Cytotoxicity against mouse J774 cells after 24 hrs by resazurin assay; type: cell-based; settings: J774, 24 h
In short: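 J774 macrophages grown to confluence at 37 °C in 5% CO2, then seeded at 1 × 10^5 cells/mL and allowed 24 h to adhere. Resazurin added for 6 h; fluorescence read at 530 nm excitation, 590 nm emission.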

[2] = Selectivity index, ratio of IC50 for mouse J774 cells to MIC for Mycobacterium tuberculosis H37Rv; type: functional

| Compound | MIC [1] | IC50 (J774) | Selectivity Index [2] |
| --- | --- | --- | --- |
| CNC(=S)N/N=C(\C)c1ccccn1 | 37.5 µM (≈ 7.8 µg/mL) |  |  |
| CCNC(=S)N/N=C(\C)c1ccccn1 | 14.1 µM (≈ 3.13 µg/mL) | 2810 µM | 200 |
| C/C(=N\NC(=S)N1CCCCCC1)c1ccccn1 | ≥ 181 µM | 4520 µM | <=25 |
| S=C(N/N=C(/C(=N/NC(=S)Nc1ccccc1)c1ccccc1)c1ccccc1)Nc1ccccc1 | 49.1 µM (≈ 25 µg/mL) | 2460 µM | 50 |
| C/C(=N\NC(=S)Nc1ccccc1)c1ccccn1 | 57.7 µM (≈ 15.6 µg/mL) |  |  |
| C/C(=N\NC(N)=S)c1ccccn1 | 161 µM (≈ 31.3 µg/mL) |  |  |
| O=C(N/N=C/c1ccccn1)c1ccccc1O | ≥ 1040 µM | 1300 µM | <=1.25 |
| O=C(N/N=C(/C(=N/NC(=O)c1ccncc1)c1ccccc1)c1ccccc1)c1ccncc1 | 27.9 µM (≈ 12.5 µg/mL) | 349 µM | 12.5 |
| O=C(N/N=C/c1ccccc1O)c1ccccc1O | 122 µM (≈ 31.3 µg/mL) | 1220 µM | 10 |
